Measurements reported in ChEMBL document CHEMBL1126286, “Oral hypoglycemic agents. Pyrimido[1,2-a]indoles and related compounds” (1992).

The compounds below were run on Rattus norvegicus (assay: Hypoglycemic activity was tested in rats at a standard dose of 100 mg/kg and calculated as percent of vehicle control after 2 hours (six rats per group)). Conditions: not given.
Format: functional
Procedure, shortened: (§1)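 Fed male Sprague-Dawley CD rats (280-320 g), six per group, 100 mg/kg po as solution in water or suspension in 0.5% carboxymethylcellulose (1 mL/kg); parallel vehicle controls. Tail-vein blood (0.3 mL) taken 2 and 4 h post-dose into EDTA and Trasylol; plasma glucose by glucose oxidase-peroxidase, expressed as percent of vehicle control; Student-Newman-Keuls test for significance.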

Row | Compound | Blood glucose [%]
1 | CC1(C)CN=C2N(C1)c1ccccc1C2(N)c1ccccc1.Cl.Cl (stereo unspecified) | 78
2 | Cl.Cl.NC1(c2ccccc2)C2=NCCCN2c2ccccc21 (stereo unspecified) | 84
3 | Cl.Cl.OC1(c2ccccc2)C2=NCC3(CCNCC3)CN2c2ccccc21 (stereo unspecified) | 102
4 | CC1(C)CN=C2N(C1)c1ccccc1C2(NC(=O)c1ccccc1)c1ccccc1.Cl (stereo unspecified) | 104
5 | CCCCC1(O)C2=NCC3(CCCCC3)CN2c2ccccc21.Cl (stereo unspecified) | 60
6 | C=CCC1(O)C2=NCC(C)(C)CN2c2ccccc21.Cl (stereo unspecified) | 86
7 | CC1(C)CN=C2N(C1)c1ccccc1C2(O)C1CC1.Cl (stereo unspecified) | 83
8 | CCC1(O)C2=NCC(C)(C)CN2c2ccccc21.Cl (stereo unspecified) | 89
9 | CC(C)(C)CC1(O)C2=NCC(C)(C)CN2c2ccccc21.Cl (stereo unspecified) | 68
10 | CC1(C)CN=C2N(C1)c1ccccc1C2(NS(C)(=O)=O)c1ccccc1.Cl (stereo unspecified) | 76
11 | CCCC(=O)NC1(c2ccccc2)C2=NCC(C)(C)CN2c2ccccc21.Cl (stereo unspecified) | 101
12 | CCCCC1(O)C2=NCC(C)(C)CN2c2ccccc21.Cl (stereo unspecified) | 58
13 | Cl.OC1(c2ccc3ccccc3c2)C2=NCCCN2c2ccccc21 (stereo unspecified) | 88
14 | Cl.OC1(c2ccccc2)C2=NCCCN2c2ccccc21 (stereo unspecified) | 86
15 | Cl.OC1(CC2CCCCC2)C2=NCCCN2c2ccccc21 (stereo unspecified) | 77
16 | CC(C)CC1(O)C2=NCCCN2c2ccccc21.Cl (stereo unspecified) | 79
17 | CCOCCCCC1(O)C2=NCCCN2c2ccccc21.Cl (stereo unspecified) | 100
18 | COCC(C)CC1(O)C2=NCCCN2c2ccccc21.Cl (stereo unspecified) | 94
19 | CC1(C)CN=C2N(C1)c1ccccc1C2(O)c1ccccc1.Cl (stereo unspecified) | 90
20 | COCC(C)CC1(O)C2=NCC(C)(C)CN2c2ccccc21.Cl (stereo unspecified) | 73
21 | CC(=O)NC1(c2ccccc2)C2=NCC3(CCCC3)CN2c2ccccc21.Cl (stereo unspecified) | 99
22 | CC(C)CC1(O)C2=NCC(C)(C)CN2c2ccccc21.Cl (stereo unspecified) | 88

Row | Compound | Blood glucose [%]
23 | Cl.OCC#CC1(O)C2=NCCCN2c2ccccc21 (stereo unspecified) | 94
24 | CC(=O)NC1(c2cccc(Cl)c2)C2=NCCCN2c2ccccc21.Cl (stereo unspecified) | 89
25 | Cl.NC1(c2cccc(Cl)c2)C2=NCCCN2c2ccccc21 (stereo unspecified) | 95
26 | COCCCCC1(O)C2=NCC(C)(C)CN2c2ccccc21.Cl (stereo unspecified) | 79
27 | CCC(CC)CC1(O)C2=NCCCN2c2ccccc21.Cl (stereo unspecified) | 82
28 | Cl.OC1(c2cccc(Cl)c2)C2=NCCCN2c2ccccc21 (stereo unspecified) | 99
29 | CC(=O)NC1(c2ccccc2)C2=NCCCN2c2ccccc21.Cl (stereo unspecified) | 76
30 | CCCCCCC1(O)C2=NCC(C)(C)CN2c2ccccc21.Cl (stereo unspecified) | 103
31 | CC(C)CCC1(O)C2=NCC(C)(C)CN2c2ccccc21.Cl (stereo unspecified) | 65
32 | COCCCCC1(O)C2=NCCCN2c2ccccc21.Cl (stereo unspecified) | 86
33 | CCOCCCCC1(O)C2=NCC(C)(C)CN2c2ccccc21.Cl (stereo unspecified) | 88
34 | Cl.OC1(c2ccccc2)C2=NCC3(CCCCCC3)CN2c2ccccc21 (stereo unspecified) | 87
35 | Cl.OC1(c2ccccc2)C2=NCC3(CCCC3)CN2c2ccccc21 (stereo unspecified) | 75
36 | CC(CCC1(O)C2=NCCCN2c2ccccc21)c1ccccc1.Cl (stereo unspecified) | 99
37 | COC(C)CCC1(O)C2=NCCCN2c2ccccc21.Cl (stereo unspecified) | 88
38 | Cc1ccc(S(=O)(=O)NC(=O)NC2(c3ccccc3)C3=NCC(C)(C)CN3c3ccccc32)cc1.Cl (stereo unspecified) | 101
39 | CC(=O)NC1(c2ccccc2)C2=NCC(C)(C)CN2c2ccccc21.Cl (stereo unspecified) | 85
40 | COC(C)CCC1(O)C2=NCC(C)(C)CN2c2ccccc21.Cl (stereo unspecified) | 69
41 | CC1(C)CN=C2N(C1)c1ccccc1C2(O)CCCCOCc1ccccc1.Cl (stereo unspecified) | 76
42 | CC(=O)NC1(c2ccc3ccccc3c2)C2=NCCCN2c2ccccc21.Cl (stereo unspecified) | 104
43 | CC(=O)NC1(c2ccccc2)C2=NCCCCN2c2ccccc21.Cl (stereo unspecified) | 86
44 | CC1(C)CN=C2N(C1)c1ccccc1C2(O)CC1CCCCC1.Cl (stereo unspecified) | 79

Same assay, conditions: 100 mg/kg

Row | Compound | Blood glucose [%]
45 | Cl.OC1(c2ccccc2)C2=NCC3(CCCCC3)CN2c2ccccc21 (stereo unspecified) | 78
46 | Cl.OC1(c2ccccc2)C2=NCC3(CCCCC3)CN2c2ccccc21 (single isomer, unassigned; (+)) | 82
47 | Cl.OC1(c2ccccc2)C2=NCC3(CCCCC3)CN2c2ccccc21 (single isomer, unassigned; (-)) | 81

Each compound was assayed on Rattus norvegicus (assay: Hypoglycemic activity was tested in rats at a standard dose of 100 mg/kg and calculated as percent of vehicle control after 4 hours (six rats per group)). Conditions: not given.
Format: functional
Procedure, shortened: as §1

Row | Compound | Blood glucose [%]
48 | CC1(C)CN=C2N(C1)c1ccccc1C2(N)c1ccccc1.Cl.Cl (stereo unspecified) | 68
49 | Cl.Cl.NC1(c2ccccc2)C2=NCCCN2c2ccccc21 (stereo unspecified) | 93
50 | Cl.Cl.OC1(c2ccccc2)C2=NCC3(CCNCC3)CN2c2ccccc21 (stereo unspecified) | 92
51 | CC1(C)CN=C2N(C1)c1ccccc1C2(NC(=O)c1ccccc1)c1ccccc1.Cl (stereo unspecified) | 116
52 | CCCCC1(O)C2=NCC3(CCCCC3)CN2c2ccccc21.Cl (stereo unspecified) | 68
53 | C=CCC1(O)C2=NCC(C)(C)CN2c2ccccc21.Cl (stereo unspecified) | 74
54 | CC1(C)CN=C2N(C1)c1ccccc1C2(O)C1CC1.Cl (stereo unspecified) | 81
55 | CCC1(O)C2=NCC(C)(C)CN2c2ccccc21.Cl (stereo unspecified) | 93
56 | CC(C)(C)CC1(O)C2=NCC(C)(C)CN2c2ccccc21.Cl (stereo unspecified) | 81
57 | CC1(C)CN=C2N(C1)c1ccccc1C2(NS(C)(=O)=O)c1ccccc1.Cl (stereo unspecified) | 67
58 | CCCC(=O)NC1(c2ccccc2)C2=NCC(C)(C)CN2c2ccccc21.Cl (stereo unspecified) | 77
59 | CCCCC1(O)C2=NCC(C)(C)CN2c2ccccc21.Cl (stereo unspecified) | 67
60 | Cl.OC1(c2ccc3ccccc3c2)C2=NCCCN2c2ccccc21 (stereo unspecified) | 64
61 | Cl.OC1(c2ccccc2)C2=NCCCN2c2ccccc21 (stereo unspecified) | 82
62 | Cl.OC1(CC2CCCCC2)C2=NCCCN2c2ccccc21 (stereo unspecified) | 81
63 | CC(C)CC1(O)C2=NCCCN2c2ccccc21.Cl (stereo unspecified) | 86
64 | CCOCCCCC1(O)C2=NCCCN2c2ccccc21.Cl (stereo unspecified) | 96
65 | COCC(C)CC1(O)C2=NCCCN2c2ccccc21.Cl (stereo unspecified) | 98
66 | CC1(C)CN=C2N(C1)c1ccccc1C2(O)c1ccccc1.Cl (stereo unspecified) | 75
67 | COCC(C)CC1(O)C2=NCC(C)(C)CN2c2ccccc21.Cl (stereo unspecified) | 72
68 | CC(=O)NC1(c2ccccc2)C2=NCC3(CCCC3)CN2c2ccccc21.Cl (stereo unspecified) | 90
69 | CC(C)CC1(O)C2=NCC(C)(C)CN2c2ccccc21.Cl (stereo unspecified) | 77

Row | Compound | Blood glucose [%]
70 | Cl.OCC#CC1(O)C2=NCCCN2c2ccccc21 (stereo unspecified) | 94
71 | CC(=O)NC1(c2cccc(Cl)c2)C2=NCCCN2c2ccccc21.Cl (stereo unspecified) | 85
72 | Cl.NC1(c2cccc(Cl)c2)C2=NCCCN2c2ccccc21 (stereo unspecified) | 84
73 | COCCCCC1(O)C2=NCC(C)(C)CN2c2ccccc21.Cl (stereo unspecified) | 87
74 | CCC(CC)CC1(O)C2=NCCCN2c2ccccc21.Cl (stereo unspecified) | 68
75 | Cl.OC1(c2cccc(Cl)c2)C2=NCCCN2c2ccccc21 (stereo unspecified) | 84
76 | CC(=O)NC1(c2ccccc2)C2=NCCCN2c2ccccc21.Cl (stereo unspecified) | 75
77 | CCCCCCC1(O)C2=NCC(C)(C)CN2c2ccccc21.Cl (stereo unspecified) | 107
78 | CC(C)CCC1(O)C2=NCC(C)(C)CN2c2ccccc21.Cl (stereo unspecified) | 78
79 | COCCCCC1(O)C2=NCCCN2c2ccccc21.Cl (stereo unspecified) | 87
80 | CCOCCCCC1(O)C2=NCC(C)(C)CN2c2ccccc21.Cl (stereo unspecified) | 86
81 | Cl.OC1(c2ccccc2)C2=NCC3(CCCCCC3)CN2c2ccccc21 (stereo unspecified) | 76
82 | Cl.OC1(c2ccccc2)C2=NCC3(CCCC3)CN2c2ccccc21 (stereo unspecified) | 71
83 | CC(CCC1(O)C2=NCCCN2c2ccccc21)c1ccccc1.Cl (stereo unspecified) | 88
84 | COC(C)CCC1(O)C2=NCCCN2c2ccccc21.Cl (stereo unspecified) | 95
85 | Cc1ccc(S(=O)(=O)NC(=O)NC2(c3ccccc3)C3=NCC(C)(C)CN3c3ccccc32)cc1.Cl (stereo unspecified) | 90
86 | CC(=O)NC1(c2ccccc2)C2=NCC(C)(C)CN2c2ccccc21.Cl (stereo unspecified) | 77
87 | COC(C)CCC1(O)C2=NCC(C)(C)CN2c2ccccc21.Cl (stereo unspecified) | 73
88 | CC1(C)CN=C2N(C1)c1ccccc1C2(O)CCCCOCc1ccccc1.Cl (stereo unspecified) | 91
89 | CC(=O)NC1(c2ccc3ccccc3c2)C2=NCCCN2c2ccccc21.Cl (stereo unspecified) | 100
90 | CC(=O)NC1(c2ccccc2)C2=NCCCCN2c2ccccc21.Cl (stereo unspecified) | 73
91 | CC1(C)CN=C2N(C1)c1ccccc1C2(O)CC1CCCCC1.Cl (stereo unspecified) | 84

Same assay, conditions: 100 mg/kg

Row | Compound | Blood glucose [%]
92 | Cl.OC1(c2ccccc2)C2=NCC3(CCCCC3)CN2c2ccccc21 (stereo unspecified) | 60
93 | Cl.OC1(c2ccccc2)C2=NCC3(CCCCC3)CN2c2ccccc21 (single isomer, unassigned; (+)) | 69
94 | Cl.OC1(c2ccccc2)C2=NCC3(CCCCC3)CN2c2ccccc21 (single isomer, unassigned; (-)) | 71

Organism: Rattus norvegicus
Test: Potency to dissociate hypoglycemic activity relative to compound 38
Format: functional
Conditions: not given
Procedure, shortened: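 Three-point oral dose-response in fed male Sprague-Dawley CD rats, eight per group, with the reference standard run alongside; 10, 30 and 100 mg/kg po (some studies 10, 20, 50 mg/kg). Rats exsanguinated by decapitation at 4 h; blood into EDTA and Trasylol, plasma glucose by glucose oxidase-peroxidase; potency relative to standard.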

Row | Compound | Relative potency
95 | CC1(C)CN=C2N(C1)c1ccccc1C2(N)c1ccccc1.Cl.Cl (stereo unspecified) | 0.9
96 | Cl.Cl.NC1(c2ccccc2)C2=NCCCN2c2ccccc21 (stereo unspecified) | 0.47
97 | CCCCC1(O)C2=NCC3(CCCCC3)CN2c2ccccc21.Cl (stereo unspecified) | 3.69
98 | CC1(C)CN=C2N(C1)c1ccccc1C2(O)C1CC1.Cl (stereo unspecified) | 0.11
99 | CC(C)(C)CC1(O)C2=NCC(C)(C)CN2c2ccccc21.Cl (stereo unspecified) | 0.65
100 | CC1(C)CN=C2N(C1)c1ccccc1C2(NS(C)(=O)=O)c1ccccc1.Cl (stereo unspecified) | 0.04
101 | Cl.OC1(c2ccc3ccccc3c2)C2=NCCCN2c2ccccc21 (stereo unspecified) | 0.01
102 | Cl.OC1(c2ccccc2)C2=NCCCN2c2ccccc21 (stereo unspecified) | 0.52
103 | Cl.OC1(CC2CCCCC2)C2=NCCCN2c2ccccc21 (stereo unspecified) | 0.12
104 | CC1(C)CN=C2N(C1)c1ccccc1C2(O)c1ccccc1.Cl (stereo unspecified) | 1
105 | COCC(C)CC1(O)C2=NCC(C)(C)CN2c2ccccc21.Cl (stereo unspecified) | 0.47
106 | CC(C)CC1(O)C2=NCC(C)(C)CN2c2ccccc21.Cl (stereo unspecified) | 0.69
107 | CC(=O)NC1(c2cccc(Cl)c2)C2=NCCCN2c2ccccc21.Cl (stereo unspecified) | 0.5
108 | COCCCCC1(O)C2=NCC(C)(C)CN2c2ccccc21.Cl (stereo unspecified) | 0.05
109 | CCC(CC)CC1(O)C2=NCCCN2c2ccccc21.Cl (stereo unspecified) | 0.86
110 | CC(=O)NC1(c2ccccc2)C2=NCCCN2c2ccccc21.Cl (stereo unspecified) | 0.03
111 | Cl.OC1(c2ccccc2)C2=NCC3(CCCCCC3)CN2c2ccccc21 (stereo unspecified) | 0.3
112 | Cl.OC1(c2ccccc2)C2=NCC3(CCCC3)CN2c2ccccc21 (stereo unspecified) | 0.1
113 | CC(=O)NC1(c2ccccc2)C2=NCC(C)(C)CN2c2ccccc21.Cl (stereo unspecified) | 0.03
114 | COC(C)CCC1(O)C2=NCC(C)(C)CN2c2ccccc21.Cl (stereo unspecified) | 1.1
115 | CC(=O)NC1(c2ccccc2)C2=NCCCCN2c2ccccc21.Cl (stereo unspecified) | 0.13
116 | Cl.OC1(c2ccccc2)C2=NCC3(CCCCC3)CN2c2ccccc21 (stereo unspecified) | 1.33
